We go through one compound from PubChem BioAssay AID624017 (Broad Institute, 2012).

For orientation: IC50 means the midpoint of a concentration-inhibition curve.

In the experiment the test system is ldlA[mSR-BI] cells, [3H]cholesterol efflux to HDL. Description: free cholesterol efflux blockade in ldlA[mSR-BI] cells – [3H]cholesterol, powder samples, set 2, mechanism study for SR-BI HDL uptake inhibitor project, dose response (AID 624017). In a few lines:
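material = ldlA[mSR-BI] cells prelabelled with [3H]cholesterol | buffer or medium = 0.5% fatty acid-free BSA, 25 mM HEPES buffer, pH 7.4 | also added = HDL as cholesterol acceptor, 100 µg/mL final | detection = liquid scintillation counting of [3H] in medium and Triton lysate | timing = 2-day labelling, 24 h equilibration, 1 h pretreatment, 2 h efflux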

As for `CC(C)NC(=O)Nc1ccc2c(c1)C(=O)N([C@H](C)CO)C[C@@H](C)[C@H](CN(C)S(=O)(=O)c1ccc(Cl)cc1)O2`, the IC50 was 250 nM.
